“And” between values parts separate entries of the source, which are not always exact repeats. Equal values may be shown once.
Tests used:
Mu-type opioid receptor [1] = target: Mu-type opioid receptor (Rattus norvegicus, UniProt P33535); experiment: Inhibition of radioligand [3H]DAMGO binding to rat brain Opioid receptor mu 1 […]
Method in brief: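 Rat brain membranes were labelled with [3H]DAMGO (1–3 nM) for 4 h at 25 °C in 50 mM Tris-HCl pH 7.4 with protease inhibitor cocktail. Nonspecific binding was set with 20 μM levallorphan. Displacement used 8–10 drug concentrations, run twice, with drug diluted in Tris pH 7.4 containing 1 mg/mL BSA. IC50 and slope factor came from curve fitting.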

[2] = target: Delta-type opioid receptor (Rattus norvegicus, UniProt P33533); experiment: Inhibition of radioligand [3H]DADLE binding to rat brain Opioid receptor delta 1
Sequence of Delta-type opioid receptor (Rattus norvegicus, UniProt P33533) (P33533 whole entry): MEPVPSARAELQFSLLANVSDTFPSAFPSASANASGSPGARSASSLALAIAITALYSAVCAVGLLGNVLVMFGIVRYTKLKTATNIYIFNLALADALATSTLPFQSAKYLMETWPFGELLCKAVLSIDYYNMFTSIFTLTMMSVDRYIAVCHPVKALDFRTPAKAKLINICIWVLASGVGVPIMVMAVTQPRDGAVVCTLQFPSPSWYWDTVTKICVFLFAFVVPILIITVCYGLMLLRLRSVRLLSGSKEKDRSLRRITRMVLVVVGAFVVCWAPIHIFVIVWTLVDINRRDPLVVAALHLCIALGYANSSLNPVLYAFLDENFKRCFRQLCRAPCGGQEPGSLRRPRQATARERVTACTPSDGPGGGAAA
Method in brief: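 Rat brain membranes were labelled with [3H]DADLE (1.7–2.5 nM) for 3–4 h at 25 °C in Tris-HCl pH 7.4 with 100 mM choline chloride, 3 mM MnCl2, protease inhibitor cocktail and 100 nM DAMGO to block μ sites. Nonspecific binding was set with 20 μM levallorphan. Displacement used 8–10 drug concentrations, run twice. IC50 and slope factor came from curve fitting.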

[3] = target: Opioid receptors; mu & delta (Rattus norvegicus) (UniProt P33533+P33535); experiment: Mu/delta inhibitory ratio of compound determined Rat brain receptors
Sequence of Opioid receptors; mu & delta (Rattus norvegicus) (P33533 whole entry, looked up): as the sequence (P33533 whole entry) above
Sequence of Opioid receptors; mu & delta (Rattus norvegicus) (P33535 whole entry, looked up): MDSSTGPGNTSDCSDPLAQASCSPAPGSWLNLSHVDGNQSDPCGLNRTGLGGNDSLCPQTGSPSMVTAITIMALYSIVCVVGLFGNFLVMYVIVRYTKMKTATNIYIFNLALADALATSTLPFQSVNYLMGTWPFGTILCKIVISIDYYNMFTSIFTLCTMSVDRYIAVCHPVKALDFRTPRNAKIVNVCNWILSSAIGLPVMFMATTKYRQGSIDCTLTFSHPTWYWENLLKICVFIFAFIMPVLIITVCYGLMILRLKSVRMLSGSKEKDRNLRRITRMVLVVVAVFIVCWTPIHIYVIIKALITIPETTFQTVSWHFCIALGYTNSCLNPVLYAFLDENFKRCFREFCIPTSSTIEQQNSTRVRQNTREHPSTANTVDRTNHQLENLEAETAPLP

Mu-type opioid receptor [4] = target: Mu-type opioid receptor (Cavia porcellus, UniProt P97266); experiment: Agonist activity was evaluated in guinea pig ileum (GPI) preparations at Opioid receptor mu 1; type: functional, tissue-based
Sequence of Mu-type opioid receptor (Cavia porcellus, UniProt P97266) (P97266 whole entry): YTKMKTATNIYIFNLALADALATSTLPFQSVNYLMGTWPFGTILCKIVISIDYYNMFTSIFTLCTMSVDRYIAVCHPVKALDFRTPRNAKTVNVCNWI
Method in brief: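 Longitudinal muscle–myenteric plexus strips from male Hartley guinea pig ileum (250–500 g) were held in 37 °C oxygenated Krebs bicarbonate under 1 g tension.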

[5] = target: Delta-type opioid receptor (Mus musculus, UniProt P32300); experiment: Agonist activity was evaluated in mouse vas deferens (MVD) preparations at Opioid receptor delta 1; type: functional
Sequence of Delta-type opioid receptor (Mus musculus, UniProt P32300) (P32300 whole entry): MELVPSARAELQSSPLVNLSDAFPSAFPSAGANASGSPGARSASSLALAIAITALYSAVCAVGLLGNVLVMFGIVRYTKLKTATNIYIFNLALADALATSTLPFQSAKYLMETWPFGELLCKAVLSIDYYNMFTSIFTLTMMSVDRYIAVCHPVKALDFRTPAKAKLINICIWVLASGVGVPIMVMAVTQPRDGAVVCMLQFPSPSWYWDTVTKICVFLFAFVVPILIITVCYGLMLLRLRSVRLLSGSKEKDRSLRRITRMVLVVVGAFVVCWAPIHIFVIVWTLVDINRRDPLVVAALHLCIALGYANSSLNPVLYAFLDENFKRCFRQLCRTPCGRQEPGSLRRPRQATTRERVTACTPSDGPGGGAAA
Method in brief: (§1)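 Vas deferens from male ICR mice (25–40 g) was held in 37 °C oxygenated magnesium-free Krebs bicarbonate under 0.5 g tension. Tissue was field-stimulated at 0.1 Hz with 2-ms supramaximal pulses.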

Mus musculus = species: Mus musculus; experiment: Agonist activity was evaluated in mouse vas deferens (MVD) preparations at opioid delta receptor; type: functional; method in brief: as §1
Cavia porcellus = species: Cavia porcellus; experiment: IC50 ratio on Mu receptor of GPI to the delta receptor MVD
Method in brief: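 The ratio is guinea pig ileum IC50 divided by mouse vas deferens IC50. Both tissues were electrically stimulated at 0.1 Hz, the ileum with 0.4-ms and the vas deferens with 2-ms pulses, and exposed to cumulative agonist doses.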

Sequence of Mu-type opioid receptor (Rattus norvegicus, UniProt P33535) (P33535 whole entry): as the sequence (P33535 whole entry, looked up) above

Question: C=CCN1C[C@H](C)N([C@H](c2ccccc2)c2ccc(C(=O)N(CC)CC)cc2)C[C@H]1C (stereo in doubt; (+)-26) [listing 1 of 2 here] was tested. Which IC50 (Mu-type opioid receptor [1]) did it give?
Answer: > 10000 nM

Question: And the IC50 [2]?
Answer: 60 nM

Question: For C=CCN1C[C@@H](C)N([C@H](c2ccc(C(=O)N(CC)CC)cc2)c2cccc(O)c2)C[C@@H]1C (single isomer, unassigned), which IC50 [2] is on record?
Answer: 1.74 nM

Question: For C=CCN1C[C@H](C)N([C@H](c2ccc(C(=O)N(CC)CC)cc2)c2cccc(O)c2)C[C@H]1C (stereo in doubt; (+)-1), which IC50 [2] is on record?
Answer: 1.49 nM

Question: How did the Ratio [3] turn out when C=CCN1C[C@H](C)N([C@H](c2ccc(C(=O)N(CC)CC)cc2)c2cccc(F)c2)C[C@H]1C (stereo in doubt; (-)-23) [listing 1 of 2 here] was run?
Answer: > 7.3

Question: How did the IC50 [2] turn out when C=CCN1C[C@H](C)N([C@H](c2ccc(C(=O)N(CC)CC)cc2)c2cccc(O)c2)C[C@H]1C (stereo in doubt; (-)-1) was run?
Answer: 58.3 nM

Question: For C=CCN1C[C@H](C)N([C@H](c2ccc(C(=O)N(CC)CC)cc2)c2cccc(F)c2)C[C@H]1C (stereo in doubt; (+)-23) [listing 1 of 2 here], which IC50 (Mu-type opioid receptor [1]) is on record?
Answer: 1980 nM

Question: And the IC50 (Mu-type opioid receptor [4])?
Answer: 2600 nM

Question: What about the IC50 [5] of the same molecule?
Answer: 9.77 nM and 10.3 nM

Question: What about the IC50 [2] of the same molecule?
Answer: 2.92 nM

Question: And the IC50 (Mus musculus)?
Answer: 200 nM

Question: Which IC50 (Mu-type opioid receptor [1]) does the source give for C=CCN1C[C@H](C)N([C@H](c2ccccc2)c2ccc(C(=O)N(CC)CC)cc2)C[C@H]1C (stereo in doubt; (-)-26) [listing 1 of 2 here] here?
Answer: 8450 nM

Question: What about the IC50 (Mu-type opioid receptor [4]) of the same molecule?
Answer: 1780 nM

Question: And the IC50 [5]?
Answer: 126 nM

Question: And the IC50 [2]?
Answer: 9.22 nM

Question: With C=CCN1C[C@H](C)N([C@@H](c2ccc(C(=O)N(CC)CC)cc2)c2cccc(O)c2)C[C@H]1C as the molecule, how does the IC50 [2] read?
Answer: 11.4 nM

Question: Which IC50 (Mu-type opioid receptor [1]) does the source give for C=CCN1C[C@@H](C)N([C@H](c2ccc(C(=O)N(CC)CC)cc2)c2cccc(F)c2)C[C@@H]1C (single isomer, unassigned) here?
Answer: > 10000 nM

Question: What about the IC50 [2] of the same molecule?
Answer: 4.75 nM

Question: What about the Ratio [3] of the same molecule?
Answer: > 2110

Question: How did the IC50 (Mu-type opioid receptor [1]) turn out when C=CCN1C[C@H](C)N([C@@H](c2ccc(C(=O)N(CC)CC)cc2)c2cccc(F)c2)C[C@H]1C was run?
Answer: > 10000 nM

Question: What about the IC50 [2] of the same molecule?
Answer: 62.5 nM

Question: And the Ratio [3]?
Answer: > 160

Question: With C=CCN1C[C@H](C)N([C@H](c2ccc(C(=O)N(CC)CC)cc2)c2cccc(F)c2)C[C@H]1C (stereo in doubt; (-)-23) [listing 2 of 2 here] as the molecule, how does the IC50 (Mu-type opioid receptor [1]) read?
Answer: > 10000 nM

Question: What about the IC50 [2] of the same molecule?
Answer: 1380 nM

Question: How did the Ratio (Cavia porcellus) turn out when C=CCN1C[C@H](C)N([C@H](c2ccc(C(=O)N(CC)CC)cc2)c2cccc(F)c2)C[C@H]1C (stereo in doubt; (+)-23) [listing 2 of 2 here] was run?
Answer: 265

Question: And the Ratio [3]?
Answer: 677

Question: Which Ratio [3] does the source give for C=CCN1C[C@H](C)N([C@H](c2ccccc2)c2ccc(C(=O)N(CC)CC)cc2)C[C@H]1C (stereo in doubt; (+)-26) [listing 2 of 2 here] here?
Answer: > 167

Question: Which results are given for C=CCN1C[C@H](C)N([C@@H](c2ccccc2)c2ccc(C(=O)N(CC)CC)cc2)C[C@H]1C (stereo in doubt; (+)-22) [listing 1 of 2 here]?
Answer: Ratio (Cavia porcellus): 813; Ratio [3]: > 2660

Question: Which results are given for C=CCN1C[C@H](C)N([C@H](c2ccc(C(=O)N(CC)CC)cc2)c2cccc(I)c2)C[C@H]1C?
Answer: IC50 (Mu-type opioid receptor [1]): 1230 nM; IC50 (Mu-type opioid receptor [4]): > 3000 nM; IC50 [5]: 44.2 nM; IC50 [2]: 3.91 nM; Ratio [3]: 314

Question: What does the source list for C=CCN1C[C@H](C)N([C@@H](c2ccc(C(=O)N(CC)CC)cc2)c2cccc(I)c2)C[C@H]1C?
Answer: IC50 (Mu-type opioid receptor [1]): 3380 nM; IC50 [2]: 41.1 nM; Ratio [3]: 82.2

Question: For C=CCN1C[C@H](C)N([C@H](c2ccccc2)c2ccc(C(=O)N(CC)CC)cc2)C[C@H]1C (stereo in doubt; (-)-26) [listing 2 of 2 here], which Ratio [3] is on record?
Answer: > 916

Question: How did the Ratio [3] turn out when C=CCN1C[C@H](C)N([C@@H](c2ccccc2)c2ccc(C(=O)N(CC)CC)cc2)C[C@H]1C (stereo in doubt; (-)-22) [listing 1 of 2 here] was run?
Answer: > 11.7

Question: Which results are given for C=CCN1C[C@H](C)N([C@@H](c2ccc(C(=O)N(CC)CC)cc2)c2cccc(OC)c2)C[C@H]1C (stereo in doubt; (-)-25)?
Answer: IC50 (Mu-type opioid receptor [1]): 9140 nM; IC50 (Mu-type opioid receptor [4]): 1520 nM

Question: With C=CCN1C[C@H](C)N([C@@H](c2ccc(C(=O)N(CC)CC)cc2)c2cccc(OC)c2)C[C@H]1C (stereo in doubt; (+)-25) as the molecule, how does the IC50 (Mu-type opioid receptor [1]) read?
Answer: 5710 nM

Question: With CC(NC(=O)[C@@H](N)Cc1ccc(O)cc1)C(=O)N[C@@H](Cc1ccccc1)C(=O)N[C@@H](CC(=O)O)C(=O)N[C@H](C(=O)N[C@H](C(=O)NCC(N)=O)C(C)C)C(C)C (single isomer, unassigned) [DELTORPHIN C] as the molecule, how does the IC50 (Mu-type opioid receptor [4]) read?
Answer: 15000 nM

Question: How did the IC50 (Mu-type opioid receptor [1]) turn out when C=CCN1C[C@H](C)N([C@@H](c2ccccc2)c2ccc(C(=O)N(CC)CC)cc2)C[C@H]1C (stereo in doubt; (-)-22) [listing 2 of 2 here] was run?
Answer: > 10000 nM

Question: And the IC50 [2]?
Answer: 852 nM

Question: Which results are given for C=CCN1C[C@H](C)N([C@@H](c2ccccc2)c2ccc(C(=O)N(CC)CC)cc2)C[C@H]1C (stereo in doubt; (+)-22) [listing 2 of 2 here]?
Answer: IC50 (Mu-type opioid receptor [1]): > 2500 nM; IC50 (Mu-type opioid receptor [4]): 8580 nM; IC50 [2]: 0.94 nM

— ChEMBL document CHEMBL1130417 (J Med Chem, 1997)
